# According to article PMC5059843 (Molecular pharmaceutics, 2016):
# “And” between values parts separate entries of the source, which are not always exact repeats. Equal values may be shown once. Read-outs that look alike come from different tables or passages of the source.
# How the values were obtained:
# [1] = tested on: rat CYP3A; format: biochemical
# [2] = Rat plasma equilibrium dialysis; format: in vitro ADME; details: pH 7.4
# How it was run: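 Rat plasma spiked with test compound to a final 2 μM. Dialysed in a 96-well equilibrium dialyser, plasma on one side and blank phosphate buffer (pH 7.4) on the other. Incubated 20 h at 37 °C under 5% CO2. The unbound fraction was determined from the two sides.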
# [3] = Rat pharmacokinetics of PPT alone; format: in vivo
# [4] = molecular target: T1, CYP3A4 (Homo sapiens, UniProt P08684); test: Spectral MIC formation in CYP3A4 baculosomes, SVD and kinetic modeling; format: biochemical
# T1 sequence (P08684 whole entry): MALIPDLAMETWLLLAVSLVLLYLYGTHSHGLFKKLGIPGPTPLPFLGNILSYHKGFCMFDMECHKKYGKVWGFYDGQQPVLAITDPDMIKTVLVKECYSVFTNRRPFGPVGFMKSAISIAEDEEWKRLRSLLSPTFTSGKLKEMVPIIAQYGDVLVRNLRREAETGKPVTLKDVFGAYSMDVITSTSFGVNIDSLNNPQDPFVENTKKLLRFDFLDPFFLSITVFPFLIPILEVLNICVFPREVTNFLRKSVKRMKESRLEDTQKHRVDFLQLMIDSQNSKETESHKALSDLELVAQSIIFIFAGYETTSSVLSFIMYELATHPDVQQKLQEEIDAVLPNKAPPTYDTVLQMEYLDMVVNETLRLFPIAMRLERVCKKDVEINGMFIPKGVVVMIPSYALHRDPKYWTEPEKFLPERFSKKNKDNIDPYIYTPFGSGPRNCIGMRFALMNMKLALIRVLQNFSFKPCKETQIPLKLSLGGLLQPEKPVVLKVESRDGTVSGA
# [5] = molecular target: T1, CYP3A4; format: biochemical
# [6] = molecular target: T1, CYP3A4; test: Stopped-flow binding kinetics of ligand to purified CYP3A4; details: for k2: dissociation rate from KS=k2/k1
# [7] = molecular target: T1, CYP3A4; test: In vitro TDI assay in pooled HLM; format: biochemical
# [8] = 3A4 baculosomes, Figure 3 scheme
# [9] = baculosomes, end of kinetic experiment (~30 min), 100 μM PPT
smiles,measurement,setting,value
"COc1cc([C@@H]2c3cc4c(cc3[C@H](O)[C@H]3COC(=O)[C@H]23)OCO4)cc(OC)c1OC [PPT, Podophyllotoxin]",k6/KI2,[1],6.1e+07 ± 1.68e+07 M⁻¹ s⁻¹
same,k7,[1],0.12 ± 0.02 min⁻¹ and 0.11 ± 0.02 min⁻¹
same,"fraction unbound at 20 h, 2 μM",[2],0.044 ± 0.006
same,"mean Cmax,unbound","[3]; PPT alone, 2-compartmental model",0.17 µM
same,Cmax,"[3]; male, Sprague-Dawley, plasma",3.94 µM
same,half-life,"[3]; male, Sprague-Dawley, plasma",37 min
same,k3 (Fe3+:carbene formation),"[4]; 3A4 baculosomes, 100 μM PPT, Figure 3 scheme, footnote b: fixed value",1.8 min⁻¹
same,"k4 (carbene release, enzyme regeneration)",[4]; [8],0.0780 ± 0.0186 min⁻¹
same,k5 (reduction to Fe2+:carbene),[4]; [8],0.0804 ± 0.0228 min⁻¹
same,k6 (P420 formation from EI),[4]; [8],0.1224 ± 0.0252 min⁻¹
same,k7 (P420 degradation),[4]; [8],0.0636 ± 0.0048 min⁻¹
same,fraction of total P450 as free P450,[4]; [9],15.0 ± 0.8%
same,fraction of total P450 in the inactivated form (Fe2+:carbene),[4]; [9],52.0 ± 5.8%
same,"enzyme regeneration through carbene release, baculosomes versus HLM",[4]; faster in baculosomes than in HLM,about 3 fold
same,"k4 (carbene release, enzyme regeneration)","[5]; HLM, Figure 3 scheme",0.0195 ± 0.000 min⁻¹
same,k6 (P420 formation from EI),"[5]; HLM, Figure 3 scheme",0.0506 ± 0.0401 min⁻¹
same,k7 (P420 degradation),"[5]; HLM, Figure 3 scheme",0 min⁻¹
same,k3 (Fe3+:carbene formation),"[5]; HLM, Figure 3 scheme, listed as carries footnote b: fixed value",1.134 ± 0.156 min⁻¹
same,fraction of cytochrome P450 in the Fe2+:carbene form,"[5]; HLM, end of the experiments",17.2 ± 2.2%
same,fraction of cytochrome P450 in the P420 form,"[5]; HLM, end of the experiments",24.0 ± 2.1%
same,fraction of cytochrome P450 in the free form,"[5]; HLM, end of the experiments",40.7 ± 7.3%
same,net rate constant for Fe2+:carbene formation (enzyme inactivation),[5]; spectral MIC formation experiments in HLM,0.020 min⁻¹
same,k2,[6]; used for 3A4 baculosomes model,10600 min⁻¹
same,k2,[6]; used for HLM model,10600 min⁻¹
same,experimentally determined on-rate (k1) used in the TDI model,[6]; fixed in the TDI model fitting,270 µM/s
same,k1,"[6]; from binding kinetic experiment, used for HLM model",1080 min⁻¹
same,k3,[7]; Q model,95.3 ± 1.7 min⁻¹
same,k5,[7]; Q model,3.89e+07 ± 1.63e+07 M⁻¹ s⁻¹
same,k7,[7]; Q model,0.23 ± 0.07 min⁻¹
same,k8,[7]; Q model,0.081 ± 0.012 min⁻¹
same,k10,[7]; Q model,0.011 ± 0.001 min⁻¹
same,α,[7]; Q model,0.21 ± 0.08
same,k5,[7]; QI model,5.618e+07 ± 2.612e+07 M⁻¹ s⁻¹
same,k8,[7]; QI model,0.15 ± 0.04 min⁻¹
same,k9,[7]; QI model,0.011 ± 0.001 min⁻¹
same,k10,[7]; QI model,0.017 ± 006 min⁻¹
same,α,[7]; QI model,0.16 ± 0.07
same,k3,"[7]; QI model (ESI-QI scheme, Figure 5a)",94.9 ± 1.6 min⁻¹
same,k7,"[7]; QI model, Fe3+:carbene formation",0.50 ± 0.23 min⁻¹
